Compound activity deposited in PubChem BioAssay by several laboratories.
OPRM1-OPRD1 inv: mu-delta opioid heterodimer inverse agonism; P35372+P41143; cell-based MOR-DOR heterodimer luminescence; inhibition, % at 9.3 µM; actives 0.21% (n = 340,000); in the data active = inhibition above about 22%, passing the limit was not always enough;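 also: 0% = cells with DMSO and 100% = wells without cells with DMSO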
Target sequence (P35372 whole entry, looked up): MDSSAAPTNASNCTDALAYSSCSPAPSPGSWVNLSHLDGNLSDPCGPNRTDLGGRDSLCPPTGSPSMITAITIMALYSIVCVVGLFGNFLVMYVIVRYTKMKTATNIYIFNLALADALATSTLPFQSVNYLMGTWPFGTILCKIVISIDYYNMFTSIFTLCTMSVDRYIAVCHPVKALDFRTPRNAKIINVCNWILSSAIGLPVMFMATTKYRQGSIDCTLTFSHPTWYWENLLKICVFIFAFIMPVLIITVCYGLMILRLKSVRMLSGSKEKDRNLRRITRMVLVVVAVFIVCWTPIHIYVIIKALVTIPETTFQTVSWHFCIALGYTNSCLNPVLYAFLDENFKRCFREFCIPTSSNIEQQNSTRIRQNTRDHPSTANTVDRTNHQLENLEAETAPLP
Target sequence (P41143 whole entry, looked up): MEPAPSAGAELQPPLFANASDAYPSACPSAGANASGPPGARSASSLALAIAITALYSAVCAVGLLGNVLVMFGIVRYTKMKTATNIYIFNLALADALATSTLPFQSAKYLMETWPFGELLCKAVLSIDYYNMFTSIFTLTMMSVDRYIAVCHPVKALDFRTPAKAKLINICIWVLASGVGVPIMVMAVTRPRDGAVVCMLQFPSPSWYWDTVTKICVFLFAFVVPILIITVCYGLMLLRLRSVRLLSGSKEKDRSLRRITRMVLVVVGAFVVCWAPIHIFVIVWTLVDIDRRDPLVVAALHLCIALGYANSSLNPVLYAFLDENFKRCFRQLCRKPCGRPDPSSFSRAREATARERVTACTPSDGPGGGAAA
HTR5A inv ag: inverse agonist of human HTR5A in OPRM1-OPRD1 counter-screen. P47898. HTR5A cell line, luminescence, inverse agonism. inhibition, % at 9.3 µM. actives 0.083% (n = 340,000); in the data active = inhibition mostly above about 23%, no sharp cut-off; inactive = mostly below about 18%;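 also: 0% = cells with DMSO and 100% = no-cell wells with DMSO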
HTR5A ag: counter-screen for OPRM1-OPRD1 agonists: human HTR5A agonism; P47898; HTR5A agonist assay, luminescence, cell-based; activation, % at 9.3 µM; actives 0.61% (n = 340,000); AID 504692; in the data active = activation mostly above about 9.5%, no sharp cut-off; inactive = mostly below about 7.6%;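 also: 0% = cells with vehicle only and 100% = reference agonist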
Lipid droplet: modulators of hepatic lipid droplet formation; AML12 mouse hepatocytes, oleate lipid droplets, BODIPY imaging; inhibition, % at 6.5 µM; actives 0.4% (n = 240,000);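 active = lipid droplet intensity inhibited by at least 50%, with more than 500 cells counted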
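Assay system: AML12 hepatocytes (mouse); Probe or stimulus: oleic acid at 100 µM to induce lipid droplet formation; Dosing: compound at 6.5 µM only; Schedule: compound with oleate, overnight; Detection: fluorescence imaging, 20x objective, two fields per well; Measure: % inhibition of lipid droplet signal.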
OPRM1-OPRD1 ag: OPRM1-OPRD1 heterodimerization agonism. actives 0.3% (n = 340,000). cells, luminescence. P35372+P41143. activation, % at 9.3 µM. AID 504326; in the data active = activation above about 18%;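 also: 0% = vehicle-treated cells and 100% = reference agonist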
Hep lipid conf: confirmation of inhibitors of hepatic lipid droplet formation; AML12 mouse hepatocytes, BODIPY lipid droplet imaging; droplets induced with 100 µM oleic acid; inhibition, % at 5.2 µM; shares compounds with Lipid droplet; actives 65% (n = 870);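 active = inhibition of lipid droplet metric at least 50%, with more than 300 cells in each of four replicates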;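 also: plate controls were DMSO with oleic acid for no effect and 5 µM Triacsin-C for full effect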
AML12 tox img: counter-screen for cytotoxicity in AML12 mouse hepatocytes. shares compounds with Lipid droplet. DAPI nuclear morphology cytotoxicity imaging; stronger effect = higher value; cells fed 100 µM oleate overnight. z-score at 5 µM. actives 3% (n = 870). AID 463200; in the data active = z-score above about 6.3;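 also: compound exposure lasted overnight at 37 °C before fixation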
AML12 tox conf: confirmation of cytotoxicity in AML12 mouse hepatocytes | 530 tested, under 10 active | shares compounds with Lipid droplet | AML12 mouse hepatocyte viability, ATP luminescence; cells loaded with 100 µM oleic acid | cytotoxicity, % at 50 µM | AID 463219;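 active = cytotoxicity above 50% in each of four replicates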;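 also: compound exposure lasted overnight at 37 °C before the ATP read; 0% = DMSO-treated cells and 100% = wells with no cells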
* = called active by the depositor; x = not tested or not shown. This is a sample that favours compounds with a hit; in the whole collection about 1.4% have one here.

SMILES	OPRM1-OPRD1 inv	HTR5A inv ag	HTR5A ag	Lipid droplet	OPRM1-OPRD1 ag	Hep lipid conf	AML12 tox img	others
COc1ccc(Cl)cc1NC(=O)Nc1ccc(C(=O)N2CCCC2)cc1	-19.4	-10.1	3.4	55.7*	3.6	77.1*	-0.606	AML12 tox conf=18.4
O=C(c1nn2c(C(F)(F)F)cc(-c3cccs3)nc2c1Cl)N1CCCc2ccccc21	5.7	-9.1	-5.6	53.4*	-1.1	26.4	1.44
COc1ccc(Cl)cc1N(CC(=O)NC(C(C)C)C(C)C)S(C)(=O)=O	16.6	14.6	5.4	-15.8	-3.3	x	x
CN(C)c1ccc(S(=O)(=O)N2CCCCC2)cc1NC(=O)C1=COCCO1	21.6	-8.7	-4.9	2.8	-4.0	x	x
Cc1cccc(NC(=O)CSc2nc3ccccc3nc2N2CCCC2)c1C	8.4	12.0	-4.0	55.2*	-1.4	63.2	-0.264
COc1cc2ncnc(NCc3ccccc3Cl)c2cc1OC	-11.2	0.1	2.4	52.3*	2.1	64.7*	17*
CC(OC(=O)c1cc(S(=O)(=O)N2CCOCC2)ccc1F)C(=O)NC1CCCCC1C (stereo not given)	3.8	11.0	-1.6	-7.6	-0.6	x	x
Nc1cc(=O)[nH]c(SCC(=O)N2CCN(S(=O)(=O)c3ccc4ccccc4c3)CC2)n1	14.9	11.4	-4.0	17.3	-2.6	x	x
Cc1cc(C)cc(NC(=O)CSc2nc3ccccc3nc2N2CCCC2)c1	-8.0	14.9	-0.5	70.5*	1.5	107.3*	-0.284	AML12 tox conf=17.0
COc1ccc(CCNC(=O)CCOc2cc(C)ccc2C)cc1OC	20.1	3.2	-1.3	67.6*	-3.9	90.8*	-0.0917	AML12 tox conf=12.2
N#CC1(C(N)=O)OC12CCS(=O)(=O)c1ccccc12 (stereo not given)	14.5	0.5	-0.1	x	-3.0	x	x
Cc1nc(NC(=O)/C=C/c2ccccc2)sc1C(=O)Nc1ccccc1Cl	3.7	18.9	-1.9	x	-0.7	x	x
CCOc1ccc(CCNC(=O)Cn2cccc2C(=O)c2ccccc2)cc1OCC	8.4	6.8	-5.9	84.1*	-1.2	108.8*	0.411	AML12 tox conf=12.7
Cc1ccc(C)c(C(=O)N2CCN(c3ncccn3)CC2)c1	2.7	-15.1	4.3	57.1*	-0.6	-12.9	-0.174
COC(=O)c1ccccc1NC(=O)Nc1cc(C(C)(C)C)on1	5.8	-4.2	1.1	2.4	-1.0	x	x
CCOC(=O)C1=C(C)NC(=O)NC1/C=C/c1ccccc1 (stereo not given)	11.9	-11.5	4.5	62.1*	-2.1	23.8	-0.426
Cc1ccc(-n2nc(C)c3c(=O)[nH]c(C(F)(F)F)nc32)cc1	x	x	x	73.8*	x	12.0	-0.309
CCOc1ccc(-c2nc(CN3CCCCC3CCn3cccn3)c(C)o2)cc1 (stereo not given)	-6.8	0.8	-10.7	-36.6	1.3	x	x
Cc1ccccc1Nc1nc(-c2ccccc2)c(C(=O)Nc2cccnc2)s1	12.1	-4.2	-0.3	-6.8	-2.6	x	x
CNC(=S)N1CCc2cc(OC)c(OC)cc2C1COc1ccc(OC)cc1 (stereo not given)	10.5	7.6	-3.0	12.6	-2.3	x	x
COc1ccc(CCN2C(=O)CC(N3CCOCC3)C2=O)cc1OC (stereo not given)	20.3	-9.5	5.2	51.3*	-4.8	25.4	-0.31
O=C(Nc1nc(-c2cccs2)c(-c2cccs2)s1)C1CCCC1	3.7	-18.1	1.3	54.5*	-0.7	93.7*	-0.484
O=C(NNC(=O)c1ccc(S(=O)(=O)N2CCCC2)cc1)c1ccc(Br)cc1	0.5	-14.5	4.7	x	-0.1	x	x
CCOC(=O)c1nn(-c2ccc(F)cc2)c(=O)cc1OCC(=O)Nc1ccc(OCC)cc1	-32.9	-24.4	4.5	x	6.1	x	x
Nn1c(SCC(=O)Nc2ccccc2F)nnc1-c1cccs1	17.4	-14.4	-4.5	x	-3.2	x	x
SMILES	OPRM1-OPRD1 inv	HTR5A inv ag	HTR5A ag	Lipid droplet	OPRM1-OPRD1 ag	Hep lipid conf	AML12 tox img	others
Cc1nc(Nc2ccc(O)cc2)c2c3c(sc2n1)CCCC3	-5.9	16.1	5.2	60.3*	1.1	75.2*	-0.144
COc1ccc(C2c3c(-c4ccccc4O)n[nH]c3C(=O)N2Cc2ccco2)cc1OC (stereo not given)	6.6	16.6	-5.3	6.1	-1.2	x	x
NNC(=O)c1ccc(N2CCCCCC2)c([N+](=O)[O-])c1	9.0	-2.6	1.0	4.9	-1.9	x	x
COc1ccc(NC(=O)CSc2nc3ccccc3nc2N2CCCC2)cc1Cl	3.3	12.0	5.0	64.4*	-0.6	96.4*	-0.144	AML12 tox conf=4.7
COc1cc2ncnc(NCc3ccc(Cl)cc3)c2cc1OC	-6.6	1.3	1.5	50.9*	1.2	70.2*	13.3*
CN(C)CCCN(C(=O)c1ccc(S(=O)(=O)N(C)C2CCCCC2)cc1)c1nc2ccc(Br)cc2s1	-58.8	6.8	-1.4	-5.8	11.3	x	x
COc1ccc(S(=O)(=O)N(CC(=O)N2CCCCCC2)c2ccccc2OC)cc1	12.4	-5.9	2.1	58.0*	-1.9	-11.8	-1.35
CCC(C(=O)OCC(=O)Nc1cc(Cl)cc(Cl)c1)c1ccccc1 (stereo not given)	-29.2	-1.7	0.7	-4.6	4.0	x	x
O=C(CSc1nc(-c2ccco2)cc(C(F)(F)F)n1)Nc1ccc(C(=O)N2CCOCC2)cc1	4.7	-8.8	3.2	59.0*	-0.8	90.4*	-0.188	AML12 tox conf=9.5
O=C(COc1ccc(Cl)cc1)Nc1ccc2c(c1)C(=O)NC2=O	6.8	-2.5	3.7	59.5*	-1.3	4.7	0.0792
N#CC(c1ccc(O)cc1)c1ncc(C(F)(F)F)cc1Cl (stereo not given)	2.6	2.6	-1.0	5.0	-0.5	x	x
COc1ccc(C(=O)NC2CCCc3c2cnn3-c2cccc(C)c2C)o1 (stereo not given)	2.1	-2.9	0.8	50.5*	-0.4	88.4*	-0.189	AML12 tox conf=7.0
CCOc1ccc(CCNC(=O)Cn2nc(C)n3cccc3c2=O)cc1OCC	14.2	20.3	-5.0	78.9*	-2.7	103.8*	-0.0837	AML12 tox conf=17.4
N#Cc1c(C(F)(F)F)cc(-c2ccccc2)[nH]c1=O	8.2	1.2	-0.4	x	-1.4	x	x
COc1ccc(CC(=O)Nc2cccc(-c3ccc4nnc(C)n4n3)c2)cc1OC	-5.6	-23.2	6.5	12.1	1.1	x	x
COc1ccc(N2CC(O)(c3ccc(F)cc3)[N+]3=C2CCCC3)cc1 (stereo not given)	7.6	-19.4	0.3	-5.5	-1.7	x	x
